From ChEMBL document CHEMBL4689842, “EUbOPEN Chemogenomics Library wave 1” (2021)

Tested on: HEK-293T
Assay: Multiplex assay against HEK293T;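 on Population Tubulin-Different-Phenotype (%): share of the cells with healthy nuclei that show this phenotype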
Type: toxicity, cell-based
Conditions: human
Method in brief: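 Tubulin, mitochondrial-mass and membrane-permeability phenotypes are per cents of healthy-nucleus cells. Cells were gated by CellPathfinder machine learning into Hoechst high-intensity objects or normal cells, normal cells into healthy, pyknosed or fragmented nuclei, and pyknosed cells into mitotic or apoptotic. Before that, live cells stained at seeding with Hoechst33342, BioTracker Green Microtubule Cytoskeleton Dye, MitoTracker Red and Annexin V Alexa Fluor 680 were imaged on a CQ1 microscope at 37°C and 5% CO2 after compound addition.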

[1] = 12 h, 1 µM, compound concentration 1 uM, replicate 1
[2] = 12 h, 1 µM, compound concentration 1 uM, replicate 2
[3] = 12 h, 10 µM, compound concentration 10 uM, replicate 1
[4] = 12 h, 10 µM, compound concentration 10 uM, replicate 2
[5] = 24 h, 1 µM, compound concentration 1 uM, replicate 1
[6] = 24 h, 1 µM, compound concentration 1 uM, replicate 2
[7] = 24 h, 10 µM, compound concentration 10 uM, replicate 1
[8] = 24 h, 10 µM, compound concentration 10 uM, replicate 2
[9] = 48 h, 1 µM, compound concentration 1 uM, replicate 1
[10] = 48 h, 1 µM, compound concentration 1 uM, replicate 2
[11] = 48 h, 10 µM, compound concentration 10 uM, replicate 1
[12] = 48 h, 10 µM, compound concentration 10 uM, replicate 2

**Q.** For `Cc1cc2c(cc1N1C(=O)c3cccc4c(CCCO)ccc(c34)C1=O)n(C)c(=O)n2C`, which “Population Apoptotic (%)” value [1] is on record?
**A.** 38%

**Q.** What about the “Population Fragmented Nuclei (%)” value [1] of the same molecule?
**A.** 14%

**Q.** What about the “Population Healthy Nuclei (%)” value [1] of the same molecule?
**A.** 44%

**Q.** What about the “Population Hoechst High Intensity Objects (%)” value [1] of the same molecule?
**A.** 16%

**Q.** And the “Population Membrane Permeable-Phenotype (%)” value [1]?
**A.** 4%

**Q.** What about the “Population Mitochondria Different-Phenotype (%)” value [1] of the same molecule?
**A.** 77%

**Q.** What about the “Population Mitotic Cells (%)” value [1] of the same molecule?
**A.** 61%

**Q.** What about the “Population Normal (%)” value [1] of the same molecule?
**A.** 83%

**Q.** And the “Population Pyknosed Nuclei (%)” value [1]?
**A.** 41%

**Q.** What about the “Population Tubulin-Different-Phenotype (%)” value [1] of the same molecule?
**A.** 47%

**Q.** And the “Total Cell Count” value [1]?
**A.** 307

**Q.** And the “Population Apoptotic (%)” value [2]?
**A.** 12%

**Q.** And the “Population Fragmented Nuclei (%)” value [2]?
**A.** 5%

**Q.** And the “Population Healthy Nuclei (%)” value [2]?
**A.** 50%

**Q.** And the “Population Hoechst High Intensity Objects (%)” value [2]?
**A.** 6%

**Q.** What about the “Population Membrane Permeable-Phenotype (%)” value [2] of the same molecule?
**A.** 5%

**Q.** What about the “Population Mitochondria Different-Phenotype (%)” value [2] of the same molecule?
**A.** 15%

**Q.** And the “Population Mitotic Cells (%)” value [2]?
**A.** 87%

**Q.** What about the “Population Normal (%)” value [2] of the same molecule?
**A.** 93%

**Q.** And the “Population Pyknosed Nuclei (%)” value [2]?
**A.** 44%

**Q.** And the “Population Tubulin-Different-Phenotype (%)” value [2]?
**A.** 22%

**Q.** What about the “Total Cell Count” value [2] of the same molecule?
**A.** 170

**Q.** And the “Population Apoptotic (%)” value [3]?
**A.** 53%

**Q.** And the “Population Fragmented Nuclei (%)” value [3]?
**A.** 7%

**Q.** What about the “Population Healthy Nuclei (%)” value [3] of the same molecule?
**A.** 43%

**Q.** What about the “Population Hoechst High Intensity Objects (%)” value [3] of the same molecule?
**A.** 9%

**Q.** What about the “Population Membrane Permeable-Phenotype (%)” value [3] of the same molecule?
**A.** 10%

**Q.** And the “Population Mitochondria Different-Phenotype (%)” value [3]?
**A.** 92%

**Q.** What about the “Population Mitotic Cells (%)” value [3] of the same molecule?
**A.** 46%

**Q.** What about the “Population Normal (%)” value [3] of the same molecule?
**A.** 90%

**Q.** And the “Population Pyknosed Nuclei (%)” value [3]?
**A.** 48%

**Q.** And the “Population Tubulin-Different-Phenotype (%)” value [3]?
**A.** 94%

**Q.** And the “Total Cell Count” value [3]?
**A.** 302

**Q.** What about the “Population Apoptotic (%)” value [4] of the same molecule?
**A.** 38%

**Q.** And the “Population Fragmented Nuclei (%)” value [4]?
**A.** 2%

**Q.** And the “Population Healthy Nuclei (%)” value [4]?
**A.** 45%

**Q.** And the “Population Hoechst High Intensity Objects (%)” value [4]?
**A.** 4%

**Q.** What about the “Population Membrane Permeable-Phenotype (%)” value [4] of the same molecule?
**A.** 11%

**Q.** What about the “Population Mitochondria Different-Phenotype (%)” value [4] of the same molecule?
**A.** 82%

**Q.** And the “Population Mitotic Cells (%)” value [4]?
**A.** 61%

**Q.** And the “Population Normal (%)” value [4]?
**A.** 95%

**Q.** What about the “Population Pyknosed Nuclei (%)” value [4] of the same molecule?
**A.** 51%

**Q.** And the “Population Tubulin-Different-Phenotype (%)” value [4]?
**A.** 96%

**Q.** And the “Total Cell Count” value [4]?
**A.** 359

**Q.** And the “Population Apoptotic (%)” value [5]?
**A.** 50%

**Q.** And the “Population Fragmented Nuclei (%)” value [5]?
**A.** 13%

**Q.** What about the “Population Healthy Nuclei (%)” value [5] of the same molecule?
**A.** 44%

**Q.** What about the “Population Hoechst High Intensity Objects (%)” value [5] of the same molecule?
**A.** 12%

**Q.** What about the “Population Membrane Permeable-Phenotype (%)” value [5] of the same molecule?
**A.** 4%

**Q.** And the “Population Mitochondria Different-Phenotype (%)” value [5]?
**A.** 61%

**Q.** And the “Population Mitotic Cells (%)” value [5]?
**A.** 49%

**Q.** What about the “Population Normal (%)” value [5] of the same molecule?
**A.** 87%

**Q.** What about the “Population Pyknosed Nuclei (%)” value [5] of the same molecule?
**A.** 41%

**Q.** And the “Population Tubulin-Different-Phenotype (%)” value [5]?
**A.** 44%

**Q.** And the “Total Cell Count” value [5]?
**A.** 295

**Q.** And the “Population Apoptotic (%)” value [6]?
**A.** 13%

**Q.** What about the “Population Fragmented Nuclei (%)” value [6] of the same molecule?
**A.** 5%

**Q.** What about the “Population Healthy Nuclei (%)” value [6] of the same molecule?
**A.** 75%

**Q.** And the “Population Hoechst High Intensity Objects (%)” value [6]?
**A.** 2%

**Q.** What about the “Population Membrane Permeable-Phenotype (%)” value [6] of the same molecule?
**A.** 9%

**Q.** And the “Population Mitochondria Different-Phenotype (%)” value [6]?
**A.** 11%

**Q.** And the “Population Mitotic Cells (%)” value [6]?
**A.** 86%

**Q.** And the “Population Normal (%)” value [6]?
**A.** 97%

**Q.** What about the “Population Pyknosed Nuclei (%)” value [6] of the same molecule?
**A.** 18%

**Q.** And the “Population Tubulin-Different-Phenotype (%)” value [6]?
**A.** 22%

**Q.** What about the “Total Cell Count” value [6] of the same molecule?
**A.** 194

**Q.** What about the “Population Apoptotic (%)” value [7] of the same molecule?
**A.** 63%

**Q.** What about the “Population Fragmented Nuclei (%)” value [7] of the same molecule?
**A.** 12%

**Q.** And the “Population Healthy Nuclei (%)” value [7]?
**A.** 54%

**Q.** What about the “Population Hoechst High Intensity Objects (%)” value [7] of the same molecule?
**A.** 11%

**Q.** And the “Population Membrane Permeable-Phenotype (%)” value [7]?
**A.** 6%

**Q.** What about the “Population Mitochondria Different-Phenotype (%)” value [7] of the same molecule?
**A.** 87%

**Q.** And the “Population Mitotic Cells (%)” value [7]?
**A.** 36%

**Q.** What about the “Population Normal (%)” value [7] of the same molecule?
**A.** 88%

**Q.** And the “Population Pyknosed Nuclei (%)” value [7]?
**A.** 32%

**Q.** What about the “Population Tubulin-Different-Phenotype (%)” value [7] of the same molecule?
**A.** 91%

**Q.** What about the “Total Cell Count” value [7] of the same molecule?
**A.** 306

**Q.** What about the “Population Apoptotic (%)” value [8] of the same molecule?
**A.** 47%

**Q.** What about the “Population Fragmented Nuclei (%)” value [8] of the same molecule?
**A.** 5%

**Q.** And the “Population Healthy Nuclei (%)” value [8]?
**A.** 63%

**Q.** What about the “Population Hoechst High Intensity Objects (%)” value [8] of the same molecule?
**A.** 3%

**Q.** And the “Population Membrane Permeable-Phenotype (%)” value [8]?
**A.** 3%

**Q.** And the “Population Mitochondria Different-Phenotype (%)” value [8]?
**A.** 71%

**Q.** And the “Population Mitotic Cells (%)” value [8]?
**A.** 52%

**Q.** What about the “Population Normal (%)” value [8] of the same molecule?
**A.** 96%

**Q.** What about the “Population Pyknosed Nuclei (%)” value [8] of the same molecule?
**A.** 30%

**Q.** What about the “Population Tubulin-Different-Phenotype (%)” value [8] of the same molecule?
**A.** 90%

**Q.** What about the “Total Cell Count” value [8] of the same molecule?
**A.** 377

**Q.** And the “Population Apoptotic (%)” value [9]?
**A.** 47%

**Q.** What about the “Population Fragmented Nuclei (%)” value [9] of the same molecule?
**A.** 22%

**Q.** And the “Population Healthy Nuclei (%)” value [9]?
**A.** 28%

**Q.** And the “Population Hoechst High Intensity Objects (%)” value [9]?
**A.** 14%

**Q.** And the “Population Membrane Permeable-Phenotype (%)” value [9]?
**A.** 2%

**Q.** And the “Population Mitochondria Different-Phenotype (%)” value [9]?
**A.** 33%

**Q.** What about the “Population Mitotic Cells (%)” value [9] of the same molecule?
**A.** 52%

**Q.** And the “Population Normal (%)” value [9]?
**A.** 85%

**Q.** What about the “Population Pyknosed Nuclei (%)” value [9] of the same molecule?
**A.** 49%

**Q.** What about the “Population Tubulin-Different-Phenotype (%)” value [9] of the same molecule?
**A.** 29%

**Q.** And the “Total Cell Count” value [9]?
**A.** 321

**Q.** What about the “Population Apoptotic (%)” value [10] of the same molecule?
**A.** 33%

**Q.** And the “Population Fragmented Nuclei (%)” value [10]?
**A.** 14%

**Q.** What about the “Population Healthy Nuclei (%)” value [10] of the same molecule?
**A.** 79%

**Q.** And the “Population Hoechst High Intensity Objects (%)” value [10]?
**A.** 2%

**Q.** And the “Population Membrane Permeable-Phenotype (%)” value [10]?
**A.** 10%

**Q.** What about the “Population Mitochondria Different-Phenotype (%)” value [10] of the same molecule?
**A.** 7%

**Q.** And the “Population Mitotic Cells (%)” value [10]?
**A.** 66%

**Q.** What about the “Population Normal (%)” value [10] of the same molecule?
**A.** 97%

**Q.** And the “Population Pyknosed Nuclei (%)” value [10]?
**A.** 5%

**Q.** And the “Population Tubulin-Different-Phenotype (%)” value [10]?
**A.** 22%

**Q.** What about the “Total Cell Count” value [10] of the same molecule?
**A.** 270

**Q.** What about the “Population Apoptotic (%)” value [11] of the same molecule?
**A.** 75%

**Q.** What about the “Population Fragmented Nuclei (%)” value [11] of the same molecule?
**A.** 19%

**Q.** What about the “Population Healthy Nuclei (%)” value [11] of the same molecule?
**A.** 64%

**Q.** And the “Population Hoechst High Intensity Objects (%)” value [11]?
**A.** 8%

**Q.** And the “Population Membrane Permeable-Phenotype (%)” value [11]?
**A.** 5%

**Q.** And the “Population Mitochondria Different-Phenotype (%)” value [11]?
**A.** 59%

**Q.** What about the “Population Mitotic Cells (%)” value [11] of the same molecule?
**A.** 25%

**Q.** What about the “Population Normal (%)” value [11] of the same molecule?
**A.** 91%

**Q.** What about the “Population Pyknosed Nuclei (%)” value [11] of the same molecule?
**A.** 16%

**Q.** What about the “Population Tubulin-Different-Phenotype (%)” value [11] of the same molecule?
**A.** 71%

**Q.** And the “Total Cell Count” value [11]?
**A.** 323

**Q.** What about the “Population Apoptotic (%)” value [12] of the same molecule?
**A.** 57%

**Q.** And the “Population Fragmented Nuclei (%)” value [12]?
**A.** 15%

**Q.** What about the “Population Healthy Nuclei (%)” value [12] of the same molecule?
**A.** 75%

**Q.** What about the “Population Hoechst High Intensity Objects (%)” value [12] of the same molecule?
**A.** 3%

**Q.** What about the “Population Membrane Permeable-Phenotype (%)” value [12] of the same molecule?
**A.** 3%

**Q.** What about the “Population Mitochondria Different-Phenotype (%)” value [12] of the same molecule?
**A.** 41%

**Q.** What about the “Population Mitotic Cells (%)” value [12] of the same molecule?
**A.** 42%

**Q.** And the “Population Normal (%)” value [12]?
**A.** 96%

**Q.** What about the “Population Pyknosed Nuclei (%)” value [12] of the same molecule?
**A.** 9%

**Q.** And the “Population Tubulin-Different-Phenotype (%)” value [12]?
**A.** 79%

**Q.** And the “Total Cell Count” value [12]?
**A.** 482
